# Laboratory results reported in ChEMBL document CHEMBL1759912, “Ionic liquid promoted synthesis, antibacterial and in vitro antiproliferative activity of novel α-aminophosphonate derivatives” (Bioorg Med Chem Lett, 2011).
# The source made the active and inactive calls. No cut-off for these calls is given here.
# Legend:
# Escherichia coli = experiment: Antibacterial activity against ampicillin-resistant Escherichia coli NCIM 2645 assessed as bacterial growth inhibition zone after 24 hrs by disc diffusion method; assay type: functional, organism-based
# How it was run: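 Strains activated in nutrient broth, 24 h at their optimum growth temperature. Nutrient agar plates seeded with 100 μl mid-log culture. Sterile 6 mm filter paper discs each loaded with 10 μl of compound solution (10 mg/ml in DMSO, filter-sterilised) and left to diffuse 20 min. Plates incubated 24 h at growth temperature. Controls: ampicillin disc (positive), 10 μl DMSO disc (negative). Zone ≥7 mm counted as susceptible.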
# Salmonella typhi = experiment: Antibacterial activity against ampicillin-resistant Salmonella typhi NCIM 2501 assessed as bacterial growth inhibition zone at […] after 24 hrs by disc diffusion method; assay type: functional, organism-based; details: Salmonella enterica subsp. enterica serovar Typhi
# A549 [1] = experiment: Induction of apoptosis in human A549 cells after 6 hrs; assay type: functional, cell-based
# SK-MEL-2 [2] = experiment: Induction of apoptosis in human SK-MEL-2 cells after 6 hrs; assay type: functional, cell-based
# SK-MEL-2 [3] = experiment: Antiproliferative activity against human SK-MEL-2 cells; assay type: functional, cell-based
# How it was run: (§1)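 A549 and SK-MEL2 cells (from NCCS Pune) grown in DMEM with 5–10% FBS, penicillin and 4 mM L-glutamine at 37 °C, 5% CO2. Plates were seeded 24 h ahead and washed with serum-free medium. Cells were exposed to 0, 2, 4, 8, 16 and 20 μM for […], then cell proliferation was estimated. Results are % cell growth, averaged from triplicate cultures run twice.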
# A549 [4] = experiment: Antiproliferative activity against human A549 cells assessed as growth inhibition at 2 to 20 uM after 24 hrs; assay type: functional
# A549 [5] = experiment: Antiproliferative activity against human A549 cells; assay type: functional, cell-based; how it was run: as §1
SMILES,Activity (Escherichia coli),Activity (Salmonella typhi),Activity (A549 [1]),Activity (SK-MEL-2 [2]),IC50 (SK-MEL-2 [3]),growth inhibition (GI) (A549 [4]),IC50 (A549 [5])
CCOP(=O)(OCC)C(Nc1ccc(Cl)cc1[N+](=O)[O-])c1ccc(OC)c(OC)c1 (configuration not stated),Active,Active,–,–,–,–,–
CCOP(=O)(OCC)C(Nc1ccc(I)cc1[N+](=O)[O-])c1ccc(Cl)cc1 (configuration not stated),–,Active,–,–,–,–,–
CCOP(=O)(OCC)C(Nc1ccc(Cl)cc1[N+](=O)[O-])c1cccc(Cl)c1 (configuration not stated),Active,Active,–,–,–,–,–
CCOP(=O)(OCC)C(Nc1ccc(Cl)cc1[N+](=O)[O-])c1c[nH]c2ccccc12 (configuration not stated),Active,Active,Active,Active,8.43 µM,80%,11.5 µM
